Results of several laboratories.
Target: High affinity nerve growth factor receptor (NTRK1, Homo sapiens, UniProt P04629)
Mode: inhibitor

SMILES	effect on	method	tested at	inhibition
O=C(Nc1ccc2[nH]ncc2c1)c1cccc(NC(=S)Nc2ccc(C(F)(F)F)cc2)c1	enzyme activity	FRET	1 µM	58%
CC/C(=N\NC(=O)NCc1cccc(O)c1)c1ccc(O)c(C)c1O	enzyme activity	–	0.1 µM	3.3%
CSc1nc(C)c(-c2ccnc(Nc3ccc(N4CCOCC4)cc3)c2)[nH]1	cell-free assay	–	10 µM	10.1%
CNCc1ccc(-c2cc(-c3nc(-c4ccc(S(=O)(=O)C(C)C)cc4)cnc3N)on2)cc1	enzyme activity	–	0.4 µM	13%
O=C(Nc1cccc(C(=O)Nc2ccc3[nH]ncc3c2)c1)Nc1cccc(C(F)(F)F)c1	enzyme activity	FRET	1 µM	67.4%
COc1cc2nccc(Oc3ccc(NC(=O)c4c5n(n(-c6ccc(F)cc6)c4=O)CCCC5)cc3)c2cc1OC	enzyme activity	–	0.1 µM	63%
CNC(=O)c1cc(Oc2ccc(NC(=O)Nc3ccc(Cl)c(C(F)(F)F)c3)cc2)ccn1	enzyme activity	–	0.3 µM	36%
COc1cc2ncnc(Nc3ccc(Oc4ccccc4)c(C)c3C)c2cc1OC	enzyme activity	–	1 µM	-1%
O=C(Nc1ccccc1)Nc1cccc(C(=O)Nc2ccc3[nH]ncc3c2)c1	enzyme activity	FRET	1 µM	33.2%
CN(C)C1CCN(CC#Cc2nn(C3CCCC3)c3nc(NCc4ccccc4)ncc23)C1 (stereo not drawn)	enzyme activity	FRET	0.1 µM	6%
C=CC(=O)Nc1cc(Nc2nccc(Nc3cc(Cl)c(F)cc3C(C)(C)O)n2)c(OC)cc1N1CC[C@@H](N(C)C)C1	enzyme activity	–	1 µM	51%
Cc1ccc(Nc2nccc(N(C)c3ccc4c(C)n(C)nc4c3)n2)cc1S(N)(=O)=O	enzyme activity	–	10 µM	79%
CNC(=O)c1ccccc1Nc1cc(Nc2ccc(N3CCOCC3)cc2OC)ncc1C(F)(F)F	enzyme activity	–	1 µM	> 50%
O=C(Nc1ccc(Cl)cc1)Nc1cccc(C(=O)Nc2ccc3[nH]ncc3c2)c1	enzyme activity	FRET	1 µM	55.3%
CCN(CC)CCNC(=O)c1c(C)[nH]c(/C=C2\C(=O)Nc3ccc(F)cc32)c1C	enzyme activity	–	10 µM	99%
